Source: ChEMBL document CHEMBL1126856, “Azulenic retinoids: novel nonbenzenoid aromatic retinoids with anticancer activity” (1993)
Values joined by “and” are separate entries in the source; they are usually repeats but may differ in a detail not shown here. Equal values may be shown once.

Legend:
Type in all cases: functional, Mus musculus
[1] = system: C3H 10T1/2; assay: Inhibition of Neoplastic transformation at a concentration of 10*e-6 M; design: scale not given: the % may be the effect or the level left
Procedure, shortened: (§1)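 C3H10T1/2 cells given 3-MCA (3 μg/mL) for 24 h, then 7 days later continuous retinoid in acetone (final 0.5%), renewed at each weekly medium change, for 4 weeks. Cultures were fixed, stained and scored for type II and III transformed foci; result as foci/dish and % of MCA-treated control. 12 dishes per group.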

[2] = system: C3H 10T1/2; assay: Inhibition of Neoplastic transformation at a concentration of 10*e-8 M; design: scale not given: the % may be the effect or the level left; procedure, shortened: as §1
[3] = system: C3H 10T1/2; assay: Tested for toxicity against C3H10T1/2 cell line of murine embryo fibroblasts at 10 e-6 M
Procedure, shortened: (§2)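 C3H10T1/2 cells plated at clonal density and exposed to retinoid in acetone (0.5%) for 7 days. Plating efficiency was normalized to the MCA-treated (1 day) control plating efficiency.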

[4] = system: C3H 10T1/2; assay: Tested for toxicity against C3H10T1/2 cell line of murine embryo fibroblasts at 10*e-8 M; procedure, shortened: as §2
[5] = system: C3H 10T1/2; assay: The compound was tested for inhibition of Neoplastic transformation, at a concentration of 10*e-10 M; design: scale not given: the % may be the effect or the level left; procedure, shortened: as §1
[6] = system: C3H 10T1/2; assay: Toxicity against C3H10T1/2 cell line of murine embryo fibroblasts at 10*e-10 M; procedure, shortened: as §2
[7] = system: C3H 10T1/2; assay: Inhibition of neoplastic transformation was measured by measuring the transformed foci per dish at 10 e-6 M; procedure, shortened: as §1
[8] = system: C3H 10T1/2; assay: Tested for inhibition of neoplastic transformation by measuring the transformed foci per dish at 10*e-10 M; procedure, shortened: as §1
[9] = system: C3H 10T1/2; assay: Tested for inhibition of neoplastic transformation by measuring the transformed foci per dish at 10*e-8 M; procedure, shortened: as §1
[10] = system: C3H 10T1/2; assay: Tested for anticancer activity by measuring the number of communicating cells using gap junctional communication assay at 10*e-6 M (P>0.001)
[11] = system: C3H 10T1/2; assay: Tested for anticancer activity by measuring the number of communicating cells using gap junctional communication assay at 10e-6 M (P>0.001)
[12] = system: C3H 10T1/2; assay: Inhibition of neoplastic transformation at a concentration of 10e-6 M; procedure, shortened: as §1
[13] = system: C3H 10T1/2; assay: Inhibition of neoplastic transformation at a concentration of 10e-8 M; design: scale not given: the % may be the effect or the level left; procedure, shortened: as §1
[14] = system: C3H 10T1/2; assay: Tested for toxicity against C3H10T1/2 cell line of murine embryo fibroblasts at 10e-6 M; procedure, shortened: as §2
[15] = system: C3H 10T1/2; assay: Tested for toxicity against C3H10T1/2 cell line of murine embryo fibroblasts at 10e-8 M; procedure, shortened: as §2
[16] = system: C3H 10T1/2; assay: The compound was tested for inhibition of Neoplastic transformation, at a concentration of 10e-10 M; design: scale not given: the % may be the effect or the level left; procedure, shortened: as §1
[17] = system: C3H 10T1/2; assay: The compound was tested for inhibition of neoplastic transformation, at a concentration of 10e-10 M; design: scale not given: the % may be the effect or the level left; procedure, shortened: as §1
[18] = system: C3H 10T1/2; assay: Toxicity against C3H10T1/2 cell line of murine embryo fibroblasts at 10e-10 M; procedure, shortened: as §2
[19] = system: C3H 10T1/2; assay: Inhibition of neoplastic transformation was measured by measuring the transformed foci per dish at 10e-6 M; procedure, shortened: as §1
[20] = system: C3H 10T1/2; assay: Tested for inhibition of neoplastic transformation by measuring the transformed foci per dish at 10e-10 M; procedure, shortened: as §1
[21] = system: C3H 10T1/2; assay: Tested for inhibition of neoplastic transformation by measuring the transformed foci per dish at 10e-8 M; procedure, shortened: as §1
[22] = system: C3H 10T1/2; assay: Tested for anticancer activity by measuring the number of communicating cells using gap junctional communication assay at 10e-6 M (P>0.01)
[23] = system: C3H 10T1/2; assay: Tested for anticancer activity by measuring the number of communicating cells using gap junctional communication assay at 10e-6 M (P>0.05)
[24] = system: C3H 10T1/2; assay: Tested for anticancer activity by measuring the number of communicating cells using gap junctional communication assay at 10e-6 M

SMILES	Transformed foci, % of MCA-treated control [12] [%]	Control [13] [%]	Control [14]	Control [15]	Control [17] [%]	Control [18]	Foci/dish [19]	Foci/dish [20]	Foci/dish [21]	further results
CC(/C=C/C=C/c1cc(C)c2cc(C(C)C)ccc(C)c1-2)=C\C(=O)O										Control [1]: 76%; Control [2]: 120%; Control [3]: 89.1%; Control [4]: 120%; Control [5]: 103%; Control [6]: 116%; Foci/dish [7]: 0.8; Foci/dish [8]: 1.08; Foci/dish [9]: 1.27; Communicating cells [10]: 9.1
C/C(=C\c1ccc(C(=O)O)cc1)c1ccc2c(c1)C(C)(C)CCC2(C)C	0	0	80% and 85%	83% and 91%	0	95% and 96%	0	0	0	Communicating cells [11]: 21.2; Control [16]: 0%; Communicating cells [10]: 18.5
Cc1cc(/C=C/c2ccc(C=O)cc2)c2c(C)ccc(C(C)C)cc1-2	87	166	58%	174%	143	142%	0.91	1.5	1.75	Communicating cells [22]: 8.7
Cc1ccc(C(C)C)cc2c(C)c(/C=C/c3ccc(C(=O)O)cc3)cc1-2	24	24	84%	129%	24	96%	0.16	0.16	0.16	Communicating cells [22]: 7.2
Cc1cc(/C=C/C=C/C(=C\C(=O)O)C(F)(F)F)c2c(C)ccc(C(C)C)cc1-2	88	88	178%	156%	88	98%	0.58	0.58	0.58	Communicating cells [23]: 5.6
O=C(O)c1ccc(/C=C/c2ccc3cccccc2-3)cc1	12	50	67%	147%	50	129%	0.08	0.33	0.33	Communicating cells [11]: 7.4
Cc1cc(/C=C/c2ccc(CO)cc2)c2c(C)ccc(C(C)C)cc1-2	104	110	84%	138%	95	129%	1.09	1	1.16	Communicating cells [24]: 4.9
Cc1cc(/C=C/c2ccc(C(=O)O)cc2)c2c(C)ccc(C(C)C)cc1-2	0	40	67%	94%	146	119%	0	1.54	0.42	Communicating cells [11]: 18.3
Cc1ccc2c(/C=C/c3ccc(C(=O)O)cc3)ccc(C(C)C)cc1-2	0	24	66%	75%	24	75%	0	0.16	0.16	Communicating cells [11]: 9.5
CC(/C=C/C=C/c1cc(C)c2cc(C(C)C)ccc(C)c1-2)=C\C=O	119	95	125%	129%	110	115%	1.25	1.16	1	Communicating cells [24]: 5.7
CC(/C=C/c1cc(C)c2cc(C(C)C)ccc(C)c1-2)=C\C=C\C(C)=C\C(=O)O	75	61	178%	151%	61	94%	0.5	0.4	0.4	Communicating cells [24]: 1.55
CC(/C=C/C=C/c1ccc2cccccc1-2)=C(/F)C(=O)O	12	12	78%	120%	88	113%	0.08	0.58	0.08	Communicating cells [22]: 8.8
Cc1cc(/C=C/C=C/c2ccc(C(=O)O)cc2)c2c(C)ccc(C(C)C)cc1-2	75	50	98%	94%	50	89%	0.5	0.33	0.33	Communicating cells [24]: 2.9
CC(/C=C/C=C/c1cc(C)c2cc(C(C)C)ccc(C)c1-2)=C\CO	112	142	89%	120%	142	125%	1.18	1.5	1.5	Communicating cells [23]: 8.8
